Assay results reported in ChEMBL document CHEMBL1147098, “Growth inhibition of Toxoplasma gondii and Plasmodium falciparum by nanomolar concentrations of 1-hydroxy-2-dodecyl-4(1H)quinolone, a high-affinity inhibitor of alternative (type II) NADH dehydrogenases” (Antimicrob Agents Chemother, 2007).
Each block holds one compound with its values, some of them ahead of it. Activity calls are given as the source filed them. The rule behind the calls is not given here.

What was measured:
Toxoplasma gondii [1] = assay: Susceptibility of Toxoplasma gondii lacZ-transfected RH strain in human foreskin fibroblasts assessed as growth at 0.1 uM to 0.01 uM after 30 hrs by colorimetric assay; assay type: functional
How it was run: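 HFF infected with β-galactosidase-expressing RH strain and exposed to 1-hydroxy-2-alkyl-4(1H)quinolone alkyl derivatives at 0.1 and 0.01 μM. Replication quantified by colorimetric β-galactosidase assay with chlorophenol red-β-D-galactopyranoside substrate.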

Toxoplasma gondii [2] = assay: (§1) Effect on Toxoplasma gondii RH growth in human foreskin fibroblasts incubated with 0.1 uM for 24 hrs after 6 hrs postinfection assessed as recovery after 72 hrs without drug; assay type: functional
Toxoplasma gondii [3] = assay: Inhibition of Toxoplasma gondii lacZ-transfected RH strain in human foreskin fibroblasts assessed as beta galactosidase activity after 30 hrs by colorimetric assay; assay type: functional, organism-based
How it was run: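 lacZ-expressing RH tachyzoites (1 × 10^4/well) infected HFF for 4 h at 37°C in 1% DMEM without phenol red, washed, then exposed in duplicate to 1, 0.1, 0.01 and 0.001 μM with 100 μM chlorophenol red-β-D-galactopyranoside (final) at 37°C. Absorbance at 570 and 630 nm read at 30 h postinfection.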

Toxoplasma gondii [4] = assay: Inhibition of Toxoplasma gondii RH replication in human foreskin fibroblasts incubated for 24 hrs with drug after 36 hrs postinfection by immunofluorescence microscopy; assay type: functional, organism-based
Plasmodium falciparum [5] = assay: Inhibition of Plasmodium falciparum trophozoite replication after 36 hrs by fluorometric assay; assay type: functional, organism-based
How it was run: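 FCBR young trophozoites (2% initial parasitemia) in RPMI 1640 with 10% human plasma and group A erythrocytes, gassed 90% N2/5% O2/5% CO2, exposed 36 h to 1 μM-1 nM. Erythrocytes lysed with saponin, pellets solubilized in guanidium-HCl/sodium acetate, stained with Hoechst 33258, read at 340/460 nm in triplicate. 2 μM chloroquine defined background.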

Toxoplasma gondii [6] = assay: Effect on Toxoplasma gondii RH growth in human foreskin fibroblasts incubated with 1 uM for 24 hrs assessed as recovery after 72 hrs without drug; assay type: functional
Toxoplasma gondii [7] = assay: Effect on Toxoplasma gondii RH growth in human foreskin fibroblasts incubated with 0.1 uM for 24 hrs assessed as recovery after 72 hrs without drug; assay type: functional
HFF = assay: Inhibitory effect on metabolic activity of HFF cells upto 10 uM by Alamar Blue assay; assay type: functional, cell-based; conditions: Homo sapiens
Plasmodium falciparum [8] = assay: Reduced parasitaemia in Plasmodium falciparum FCBR ring stage parasites; assay type: functional, organism-based
How it was run: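 Sorbitol-synchronized FCBR ring-stage cultures (initial parasitemia 3.2%) in T25 flasks, exposed 48 h to 1 μM, 100 nM, 10 nM and 1 nM. Parasitemia counted on Giemsa-stained blood smears relative to DMSO control.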

Toxoplasma gondii [9] = assay: Inhibition of invasion of Toxoplasma gondii RH in human foreskin fibroblasts assessed as decreased infection rate pretreated with 1 to 1000 nM after 2 hrs before infection; assay type: functional, organism-based
How it was run: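 Extracellular tachyzoites pretreated 2 h with 1 to 1,000 nM before infecting HFF; infection rate compared with untreated parasites.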

Toxoplasma gondii [10] = assay: Inhibition of Toxoplasma gondii RH replication in human foreskin fibroblasts incubated for 24 hrs with drug after 2 hrs postinfection by immunofluorescence microscopy; assay type: functional, organism-based
Toxoplasma gondii [11] = assay: as §1; assay type: functional; remark: listed apart in the source
Toxoplasma gondii [12] = assay: Inhibition of Toxoplasma gondii RH replication in human foreskin fibroblasts incubated for 24 hrs with drug after 2 hrs postinfection by immunofluorescence microscopy

Structure (SMILES): CCCCCCCCc1cc(=O)c2ccccc2n1O
Activity (Toxoplasma gondii [1]): 14.8%

IC50 (Plasmodium falciparum [5]): 14 nM | IC50 (Plasmodium falciparum [8]): 54.7 nM
Structure (SMILES): CCCCCCCCCCCCc1cc(=O)c2ccccc2n1O
Activity (Toxoplasma gondii [2]): 65.8% | IC50 (Toxoplasma gondii [3]): 3.7 nM | IC50 (Toxoplasma gondii [4]): 4 nM | Activity (Toxoplasma gondii [6]): 2.9% | Activity (Toxoplasma gondii [7]): 49.3% | Activity (HFF): inactive | Activity (Toxoplasma gondii [9]): inactive | Activity (Toxoplasma gondii [1]): 42.6% | IC50 (Toxoplasma gondii [10]): 2.4 nM | Activity (Toxoplasma gondii [11]): 65.8%

Structure (SMILES): CCCCCCCCCCCCCCc1cc(=O)c2ccccc2n1O
Activity (Toxoplasma gondii [1]): 37.9%

Structure (SMILES): O=C1C(O)=C([C@H]2CC[C@H](c3ccc(Cl)cc3)CC2)C(=O)c2ccccc21 [ATOVAQUONE]
IC50 (Toxoplasma gondii [12]): 9 nM

Structure (SMILES): CCCCCCc1cc(=O)c2ccccc2n1O
Activity (Toxoplasma gondii [1]): 16.3%

Structure (SMILES): CCCCCc1cc(=O)c2ccccc2n1O
Activity (Toxoplasma gondii [1]): 98.2%
